Laboratory results reported in ChEMBL document CHEMBL1141391 (J Med Chem, 2007).

Experiments:
[1] = system: 1A9; assay: Relative resistance, IC50 for 1A9-A8 A8 T-beta-274I mutant/IC50 for 1A9; format: functional, Homo sapiens
[2] = system: 1A9; assay: Inhibition of growth in 1A9 cell line after 72 hrs; format: functional, cell-based; settings: Homo sapiens, 1A9, 72 h
[3] = system: 1A9/ptx-10; assay: Inhibition of growth in paclitaxel resistant 1A9-PTX10 F-beta-270V mutant cell line after 72 hrs by SRB assay; format: functional, cell-based; settings: Homo sapiens, 1A9/ptx-10, 72 h
[4] = molecular target: Tubulin (Homo sapiens) (UniProt P68371+Q9H4B7+P0DPH7+P68366+Q13509+Q71U36+P04350+Q3ZCM7+P07437+P68363+Q9BQE3+Q6PEY2+Q13885+Q9BVA1+Q9BUF5); assay: Induction of GTP-tubulin polymerization; format: protein-complex assay
Method in brief: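 ED50 for induction of tubulin assembly, read by light scattering at 350 nm or by fluorescence in a 96-well format. GTP-tubulin was used unless otherwise stated. Some samples were run with GDP-tubulin and normalized to the GTP-tubulin scale. Some values are single determinations.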

[5] = system: 1A9/ptx-10; assay: Relative resistance, IC50 for 1A9-PTX10 F-beta-270V mutant/IC50 for 1A9; format: functional, Homo sapiens
[6] = system: A2780; assay: Cytotoxicity against A2780 cell line; format: cell-based; settings: Homo sapiens
[7] = Inhibition of growth in epothilone A resistant 1A9-A8 T-beta-274I mutant cell line after 72 hrs by SRB assay; format: functional, cell-based; settings: Homo sapiens, 1A9, 72 h
[8] = system: PC-3; assay: Cytotoxicity against PC3 cell line by MTT assay; format: cell-based; settings: Homo sapiens

ED50 [4] [nM]	Compound	Ratio IC50 [1]	IC50 [2] [nM]	IC50 [3] [nM]	Ratio IC50 [5]	IC50 [6] [nM]	IC50 [7] [nM]	IC50 [8] [nM]
1600	CC(=O)O[C@H]1C(=O)[C@@]2(C)[C@@H]3[C@H](OC(=O)c4ccccc4)[C@]4(O)C[C@H](OC(=O)[C@H](O)[C@@H](NC(=O)c5ccccc5)c5cccc(c5)/C=C/CCC(=O)O[C@]35CO[C@@H]5C[C@@H]2O)C(C)=C1C4(C)C	>23	12.9	157	21	680	> 300	34
490	C=CCCC(=O)O[C@@]12CO[C@@H]1C[C@H](O)[C@@]1(C)C(=O)[C@H](OC(C)=O)C3=C(C)[C@@H](OC(=O)[C@H](O)[C@@H](NC(=O)c4ccccc4)c4cccc(C=C)c4)C[C@@](O)([C@@H](OC(=O)c4ccccc4)[C@H]21)C3(C)C	10	13.7	42	5.5	350	137	55
280	CC(=O)O[C@H]1C(=O)[C@@]2(C)[C@@H]3[C@H](OC(=O)c4ccccc4)[C@]4(O)C[C@H](OC(=O)[C@H](O)[C@@H](NC(=O)c5ccccc5)c5ccccc5OC/C=C\C(=O)O[C@]35CO[C@@H]5C[C@@H]2O)C(C)=C1C4(C)C	3.8	7	126	17	14.5	26.5	15

Compound	ED50 [4] [nM]	Ratio IC50 [1]	IC50 [2] [nM]	IC50 [3] [nM]	Ratio IC50 [5]	IC50 [6] [nM]	IC50 [7] [nM]	IC50 [8] [nM]
CC(=O)O[C@H]1C(=O)[C@@]2(C)[C@@H]3[C@H](OC(=O)c4ccccc4)[C@]4(O)C[C@H](OC(=O)[C@H](O)[C@@H](NC(=O)c5ccccc5)c5ccccc5CCCC(=O)O[C@]35CO[C@@H]5C[C@@H]2O)C(C)=C1C4(C)C	210	6.3	0.07	1.03	12	0.5	0.44	2.4
